PMC11544174 (Acta Pharmaceutica Sinica. B, 2024)

Columns and labels:
[1] = test system: respiratory syncytial virus (RSV); assay: cytopathic effect; assay type: cell-based, strain A2; details: human respiratory syncytial virus, HEp-2, read-out: IC50 ± SD (50% inhibition concentration), anti-RSV activity
How it was run: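 Host cells were HEp-2 in DMEM with 10% FBS. RSV A2 stock was propagated in HEp-2 and titred by plaque assay. Test compounds were held as 50 mmol/L DMSO stocks at −20 °C and diluted into medium to final concentrations. Ribavirin served as positive control.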

cytotoxicity = assay type: cell-based; details: human, HEp-2 cells
How it was run: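 HEp-2 cells were grown in DMEM with 10% FBS. Test compounds were held as 50 mmol/L DMSO stocks at −20 °C and diluted into culture medium to final concentrations. Ribavirin served as positive control.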

`NC(=O)c1ncn([C@@H]2O[C@H](CO)[C@@H](O)[C@H]2O)n1` [Ribavirin] showed an IC50 [1] of 15 ± 1 µM and a CC50 (cytotoxicity) greater than 50 µM.
